Where “and” joins values, the source holds several entries; their conditions need not be identical. Identical values can stand only once.
How the values were obtained:
[1] = test system: FAP; details: read-out: IC50 FAP; cited from earlier work
[2] = test system: FAP-positive cell lines (U87, NCIH228, and SKMEL24); details: inhibitor 10^-10 to 10^-4 M, then 25 nM QCP01 for 1 h at 37 °C
[3] = test system: U87 and PC3 tumor xenografts; assay: NIRF imaging of QCP01 in tumor-bearing mice; assay type: in vivo, NOD/SCID mice
[4] = test system: FAP-positive cell lines (NCIH2228, U87, and SKMEL24); assay: In vitro fluorescence binding of QCP01 to FAP-positive cell lines; assay type: cell-based, human; details: 1 h incubation, range 50-0.78 nM
[5] = test system: FAP-negative cell lines (PC3, NCIH226, and HCT116); assay: In vitro fluorescence binding of QCP01 to FAP-negative cell lines; assay type: cell-based, human; details: any of the concentrations tested (50-0.78 nM)
[6] = test system: U87 and PC3 tumor xenografts; assay: SPECT-CT imaging of [111In]QCP02 in tumor-bearing mice; assay type: in vivo, NOD/SCID mice
[7] = test system: FAP-negative PC3 cells; assay: Cellular uptake of [111In]QCP02 in PC3 cells; assay type: cell-based, human; details: 0.037 MBq, 30 min at 37 °C
[8] = test system: FAP-positive U87 cells; assay: Cellular uptake of [111In]QCP02 in U87 cells; assay type: cell-based, human; details: 0.037 MBq, 30 min at 37 °C
[9] = test system: FAP-negative PC3 xenograft; assay: Ex vivo biodistribution of [111In]QCP02, PC3 xenograft; set-up: species or system NOD/SCID mice
How it was run: (§1)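 Male NOD/SCID mice (6–8 weeks) carried subcutaneous xenografts of 1 million U87 cells (left upper flank) and PC3 cells (right upper flank) in HBSS, used at 100–300 mm3. Radioligand was given as 0.37 MBq in 200 μL saline (<10% ethanol) via the tail vein. Groups (n = 4) were killed by CO2 at 5 min, 30 min, 1, 3, 6, 10 and 28 h. Weighed tissues were gamma-counted, decay-corrected against a standard dilution of the dose, and expressed as %ID/g.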

[10] = test system: FAP-positive U87 xenograft; assay: Ex vivo biodistribution of [111In]QCP02, U87 xenograft; set-up: species or system NOD/SCID mice
How it was run: as §1

[11] = test system: DPP-IV; details: read-out: IC50 DPP-IV; cited from earlier work
[12] = 1 h post injection, 0.37 MBq via tail vein

## N[C@@H](CC(=O)N1CCn2c(nnc2C(F)(F)F)C1)Cc1cc(F)c(F)cc1F [sitagliptin]
[1]
  IC50: > 100000 nM
[2]
  effect of pretreatment on QCP01 binding (fluorescence signal): not inhibited

## CC1(C)C(/C=C/C2=C(Oc3ccc(S(=O)(=O)O)cc3)C(=C/C=C3/N(CCCCS(=O)(=O)O)c4ccc(S(=O)(=O)O)cc4C3(C)C)/CCC2)=[N+](CCCCCC(=O)NCCCOc2ccc3nccc(C(=O)NCC(=O)N4CCC[C@H]4C#N)c3c2)c2ccc(S(=O)(=O)[O-])cc21 [QCP01]
[3]; 5 nmol QCP01 via tail vein, 30 min after injection
  NIRF uptake in normal tissues: mild degree (moderate in the kidney)
[3]; 5 nmol QCP01 via tail vein, 30 min until 5 h, washout at 24 h
  NIRF uptake in PC3 tumors: mild uptake
[3]; 5 nmol QCP01 via tail vein, imaging 0.5-48 h
  NIRF uptake in U87 xenografts over time: persisted up to 5 h after injection, with washout after 24 h
[3]; 5, 24, and 48 h after injection
  ex vivo NIRF uptake of excised U87 tumor versus PC3 tumor: higher QCP01 uptake than the PC3 tumor
[4]
  concentration at which binding was saturated: 50 nM
  lowest concentration at which QCP01 binding was observed: 1.56 nM
[5]
  binding in FAP-negative cell lines: no specific binding

## N#C[C@@H]1CCCN1C(=O)CNC(=O)c1ccnc2ccc(OCCCNC(=O)CCC(C(=O)O)N3CCN(CC(=O)[O-])CCN(CC(=O)[O-])CCN(CC(=O)[O-])CC3)cc12.[111In+3] (stereo partly drawn) [[^111In]QCP02, [^111In]2,2′,2″-(10-(1-Carboxy-4-((3-((4-((2-((S)-2-cyanopyrrolidin-1-yl)-2-oxoethyl)carbamoyl)quinolin-6-yl)oxy)propyl)amino)-4-oxobutyl)-1,4,7,10-tetraazacyclododecane-1,4,7-triyl)triacetate]
[6]; 7.4 MBq via tail vein, uptake seen as early as 1 h post injection
  retention of uptake in U87 xenografts on SPECT-CT: up to 10 h
[6]; all imaging time points (1, 3, 6, 10, 28 h)
  uptake in PC3 xenografts on SPECT-CT: low uptake
[7]
  binding of the incubated dose: 0.01%
[8]
  binding of the incubated dose: over 30%
[9]; [12]
  uptake in PC3 xenograft: 4.12 ± 0.36 % ID/g
[9]; all time points
  uptake in PC3 tumor: less than 5 % ID/g
[10]; 5 min post injection
  uptake in U87 tumor: over 10 % ID/g
[10]; 30 min post injection
  uptake in U87 tumor (peak): 18.2 % ID/g and 18.16 ± 11.67 % ID/g
[10]; [12]
  uptake in U87 xenograft: 16.09 ± 4.17 % ID/g
[10]; 6 h post injection, co-injection of non-radioactive QCP02 (50 μg per mouse)
  uptake in U87 xenografts, blocked: 0.55 ± 0.23 % ID/g
[10]; all time points
  uptake in U87 xenograft relative to PC3 xenograft: 3–4 fold
[10]; post injection
  time by which washout of radiotracer in U87 tumors was observed: ≤ 28 h

## CC(C)[C@H](N)C(=O)N1CCC[C@H]1B(O)O [Val-boroPro]
[11]
  IC50: 22 ± 1 nM

Reference: paper PMC8214312 (Journal of medicinal chemistry, 2021)
